{
  "source": "paper PMC3569657",
  "about": "(EMBO Molecular Medicine, 2012)",
  "key": {"[1]": {"target": "purified recombinant human I2PP2A/SET (Homo sapiens, UniProt Q01105)", "sequence (Q01105 1-277 isoform Q01105-2)": "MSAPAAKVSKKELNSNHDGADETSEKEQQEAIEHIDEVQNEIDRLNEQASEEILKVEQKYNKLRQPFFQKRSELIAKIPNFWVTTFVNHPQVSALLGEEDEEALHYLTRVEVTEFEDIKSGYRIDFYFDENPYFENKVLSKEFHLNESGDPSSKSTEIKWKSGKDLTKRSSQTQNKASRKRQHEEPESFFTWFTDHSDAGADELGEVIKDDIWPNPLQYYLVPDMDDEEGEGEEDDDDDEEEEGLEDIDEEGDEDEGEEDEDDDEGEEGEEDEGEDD", "assay": "SPR binding of purified human I2PP2A/SET to lipid vesicles", "conditions": "liposomes POPC:POPE:x (75:20:5), control POPC:POPE (80:20), 1 µM I2PP2A, 20 mM HEPES pH 7.4, 160 mM KCl", "how_it_was_run": "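SPR at 25°C. Sensor chip coated with vesicles of POPC:POPE:x (75:20:5, x = C18-ceramide or test compound) to about 6200 RU, against a POPC:POPE (80:20) control surface, and stabilised with 50 mM NaOH. Protein (I2PP2A/SET, or p47phox-PX control protein) in 20 mM HEPES pH 7.4, 0.16 M KCl was flowed at 5 µl/min. Triplicate sensorgrams per lipid were fitted individually for ka and kd, giving Kd = kd/ka.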"}, "[2]": {"assay": "FTY720 and P-FTY720 in serum and tumours of LLC-allograft mice by LC/MS/MS", "format": "in vivo, mouse", "conditions": "SK-2−/− mice, oral FTY720 10 mg/kg", "how_it_was_run": "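Lewis lung adenocarcinoma allografts were grown in flanks of WT and SK-2−/− mice. Animals received oral test compound at 10 mg/kg. Parent compound and its phosphorylated form were quantified by LC/MS/MS in the tumours.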"}, "[3]": {"assay": "FTY720 and P-FTY720 in tumour and serum of A549-xenograft mice by LC/MS/MS", "format": "in vivo, SCID mice", "conditions": "mice treated with oral FTY720 3 mg/kg/day"}, "A549 cells": {"tested_on": "A549 cells", "assay": "Cell death by LDH release", "format": "cell-based, human", "conditions": "A549 cells, FTY720 20 µM, LDH release; OA 10 nM", "how_it_was_run": "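A549 cells were exposed to 20 µM test compound or vehicle for 24 h, and cell death was read as LDH released into the medium. Variants included pre-treatment with okadaic acid (10 nM), Z-VAD or necrostatin, and PP2A siRNA knockdown against scrambled siRNA (knockdown checked by Western blot). Another variant used HA-tagged PP2A overexpression, confirmed by Western blot, compared with controls.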"}, "[4]": {"tested_on": "H157 (K-Ras mutant) human lung cancer cells", "assay": "Cell death by LDH release", "format": "cell-based", "conditions": "FTY720 20 µM, LDH release", "how_it_was_run": "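Cell death was assessed in human lung cancer lines H157 (K-Ras mutant) and H827 (EGFR mutant) after exposure to test compound. Conditions compared with controls: RIPK1 inhibition by necrostatin, PP2A inhibition by okadaic acid, and siRNA knockdown of RIPK1 or PP2Ac.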"}, "WT-I2PP2A/SET-GFP": {"target": "WT-I2PP2A/SET-GFP (Homo sapiens, UniProt Q01105)", "sequence (Q01105 1-277 isoform Q01105-2)": "as above", "assay": "anti-GFP pull-down from A549 cells, protein-bound endogenous lipids by LC/MS/MS", "format": "binding", "conditions": "LC/MS/MS after pull-down"}, "ATG5−/− MEFs": {"tested_on": "ATG5−/− MEFs", "assay": "Caspase 3 activity assay, taxol-induced apoptosis", "format": "cell-based, mouse", "conditions": "80 nM and 24 h, compared to WT MEFs"}},
  "note": "Peptide text beside a SMILES is read from it. * marks the point of attachment. Cbz = O=C(OCc1ccccc1)*; CH2F = FC*",
  "data": [
    {"smiles": "CCCCCCCCc1ccc(CC[C@](N)(CO)COP(=O)(O)O)cc1", "note": "[P-FTY720]", "values": [
      {"measurement": "Protein Kd", "setting": "[1]", "result": "below the detection limit"},
      {"measurement": "accumulation in serum on loss of SK-2", "setting": "[2]", "result": "almost completely abrogated"},
      {"measurement": "accumulation in A549-xenograft-derived tumours", "setting": "[3]", "result": 0.05, "unit": "pmol/nmol Pi"},
      {"measurement": "accumulation in serum", "setting": "[3]", "result": "~400", "unit": "pmol/mL"}
    ]},
    {"smiles": "CC(NC(=O)C(NC(=O)OCc1ccccc1)C(C)C)C(=O)NC(CC(=O)O)C(=O)CF", "note": "(stereo not drawn) [Z-VAD] (Cbz-Val-Ala-Asp-CH2F; configuration not given here)", "values": [
      {"measurement": "effect of pre-treatment on FTY720-mediated cell death / growth suppression", "setting": "A549 cells", "result": "had no effect"}
    ]},
    {"smiles": "CN1C(=O)C(Cc2c[nH]c3ccccc23)NC1=S", "note": "(stereo not shown) [necrostatin]", "values": [
      {"measurement": "effect of pre-treatment on FTY720-mediated cell death / growth suppression", "setting": "A549 cells", "result": "significantly prevented"},
      {"measurement": "effect on FTY720-mediated cell death", "setting": "[4]", "result": "prevented FTY720-mediated cell death"}
    ]},
    {"smiles": "C=C1[C@@H](O)[C@@H]2O[C@]3(CC[C@H](/C=C/[C@@H](C)[C@@H]4CC(C)=C[C@@]5(O[C@H](C[C@@](C)(O)C(=O)O)CC[C@H]5O)O4)O3)CC[C@H]2O[C@@H]1[C@@H](O)C[C@H](C)[C@H]1O[C@@]2(CCCCO2)CC[C@H]1C", "note": "[okadaic acid]", "values": [
      {"measurement": "effect on FTY720-mediated cell death", "setting": "[4]", "result": "prevented FTY720-mediated cell death"}
    ]},
    {"smiles": "CCCCCCCCCCCCC/C=C/[C@@H](O)[C@@H](N)CO", "note": "[sphingosine]", "values": [
      {"measurement": "binding of endogenous sphingosine", "setting": "WT-I2PP2A/SET-GFP", "result": "bind"}
    ]},
    {"smiles": "CC(=O)O[C@H]1C(=O)[C@@]2(C)[C@H]([C@H](OC(=O)c3ccccc3)[C@]3(O)C[C@H](OC(=O)[C@H](O)[C@@H](NC(=O)c4ccccc4)c4ccccc4)C(C)=C1C3(C)C)[C@]1(OC(C)=O)CO[C@@H]1C[C@@H]2O", "note": "[taxol]", "values": [
      {"measurement": "caspase 3 activity (apoptosis)", "setting": "ATG5−/− MEFs", "result": "increased caspase 3 activity"}
    ]}
  ]
}
